In ChEMBL document CHEMBL1149200, “Toxic effects of natural piperine and its derivatives on epimastigotes and amastigotes of Trypanosoma cruzi” (Bioorg Med Chem Lett, 2004):

What was measured:
[1] = test system: Trypanosoma cruzi; experiment: In vitro growth inhibition of epimastigotes of Trypanosoma cruzi; format: functional, organism-based
In short: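 Y-strain epimastigotes were grown in axenic culture and proliferation was measured. Compounds came from 10 mg mL-1 DMSO stocks, diluted 1:2 serially in medium to final levels of 0.76–25, each in triplicate. IC50 was derived by linear regression.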

[2] = test system: Trypanosoma cruzi; experiment: In vitro growth inhibition of amastigotes of Trypanosoma cruzi; format: functional, organism-based
In short: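 Intracellular amastigotes, Y-strain, in in vitro infected murine peritoneal macrophages. Compounds were held as 10 mg mL-1 DMSO stocks and serially diluted in medium before use. Read-out was the reduction in intracellular amastigote number. IC50 was obtained by linear regression.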

IC50 [1] | IC50 [2] | Structure (SMILES)
> 95.8 µM | – | O=C(/C=C/c1ccc2c(c1)OCO2)N1CCOCC1
14.8 µM | 7.77 µM | CC(C)N(C(=O)/C=C/C=C/c1ccc2c(c1)OCO2)C(C)C
> 81.4 µM | – | O=C(/C=C/C=C/c1ccc2c(c1)OCO2)NCc1ccccc1
> 83.3 µM | – | CN1CCN(C(=O)/C=C/C=C/c2ccc3c(c2)OCO3)CC1
56.1 µM | 5.71 µM | O=C(/C=C/C=C/c1ccc2c(c1)OCO2)N1CCOCC1
10.7 µM | 7.4 µM | O=C(/C=C/C=C/C=C/c1ccc2c(c1)OCO2)N1CCCCC1
> 83.3 µM | – | O=C(/C=C/C=C/c1ccc2c(c1)OCO2)OC1CCCCC1
> 65.6 µM | – | COc1ccc(CCNC(=O)/C=C/C=C/c2ccc3c(c2)OCO3)cc1OC
17.5 µM | 9.63 µM | C(/C=C/c1ccc2c(c1)OCO2)=C\CN1CCCCC1
> 96.5 µM | – | O=C(/C=C/c1ccc2c(c1)OCO2)N1CCCCC1 [ILEPCIMIDE]
> 115 µM | – | O=C(O)/C=C/C=C/c1ccc2c(c1)OCO2 [PIPERIC ACID]
19.4 µM | 11.5 µM | O=C(CCCCc1ccc2c(c1)OCO2)N1CCCCC1 [TETRAHYDROPIPERINE]

Structure (SMILES) | IC50 [1] | IC50 [2]
O=C(Cn1ccnc1[N+](=O)[O-])NCc1ccccc1 [BENZNIDAZOLE] | – | 2.58 µM
